Test results published in ChEMBL document CHEMBL1156883, “Low molecular weight antagonists of the myelin-associated glycoprotein: synthesis, docking, and biological evaluation” (J Med Chem, 2010).

What was measured:
[1] = target: T1, Myelin-associated glycoprotein (Mus musculus, UniProt P20917); assay: Binding affinity to mouse MAGd1-3Fc expressed in CHO-Lec 3.2.8.1 cells by SPR analysis
T1 sequence (P20917 whole entry): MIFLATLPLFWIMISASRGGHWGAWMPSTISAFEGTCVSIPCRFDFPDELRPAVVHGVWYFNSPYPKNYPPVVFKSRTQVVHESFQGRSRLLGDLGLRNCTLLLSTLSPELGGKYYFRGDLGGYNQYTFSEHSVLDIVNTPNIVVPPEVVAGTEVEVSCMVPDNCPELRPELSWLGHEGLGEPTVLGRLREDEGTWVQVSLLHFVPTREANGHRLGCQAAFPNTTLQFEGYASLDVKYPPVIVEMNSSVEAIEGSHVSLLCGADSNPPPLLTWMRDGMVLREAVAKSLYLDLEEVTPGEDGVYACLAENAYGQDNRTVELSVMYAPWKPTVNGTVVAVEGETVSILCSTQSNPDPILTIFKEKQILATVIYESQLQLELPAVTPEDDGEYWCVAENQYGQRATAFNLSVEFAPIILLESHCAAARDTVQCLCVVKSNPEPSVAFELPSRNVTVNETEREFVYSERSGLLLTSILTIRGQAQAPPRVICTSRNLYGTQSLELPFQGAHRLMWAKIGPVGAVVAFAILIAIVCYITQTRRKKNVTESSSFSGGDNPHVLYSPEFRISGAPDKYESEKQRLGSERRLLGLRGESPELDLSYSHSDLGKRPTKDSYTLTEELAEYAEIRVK
Summary of the method: (§1)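 Murine MAGd1-3-Fc (purified from CHO-Lec 3.2.8.1 supernatant) captured at 30-40 μg/mL to about 2000 RU on protein A, which was amine-coupled to a CM5 chip. Runs at 25 °C, 20 μL/min, with 1 min injection and 1 min dissociation. Ten-fold dilution series in duplicate, double blank referenced. Negative sensorgrams mirrored; equilibrium KD.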

[2] = target: T1, Myelin-associated glycoprotein; assay: Binding affinity to mouse MAGd1-3Fc expressed in CHO-Lec 3.2.8.1 cells under NaCl condition by CM5 chip SPR analysis
Summary of the method: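 SPR on a CM5 chip with protein A-captured murine MAGd1-3-Fc. Salt was raised to 150-500 mM NaCl to exclude ionic repulsion. Runs at 25 °C, 20 μL/min, 1 min contact and 1 min dissociation, double blank referenced. Equilibrium KD from mirrored sensorgrams.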

[3] = target: T1, Myelin-associated glycoprotein; assay: Binding affinity to mouse MAGd1-3Fc expressed in CHO-Lec 3.2.8.1 cells under HBS-EP condition by CM4 chip SPR analysis
Summary of the method: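 Protein A was amine-coupled to a CM4 chip (lower carboxylate density) and murine MAGd1-3-Fc captured on it. Run in HBS-EP at 25 °C, 20 μL/min, with 1 min association and 1 min dissociation. Ten-fold dilution series in duplicate, double blank referenced. Negative sensorgrams mirrored to give equilibrium KD.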

[4] = target: T1, Myelin-associated glycoprotein; assay: Binding affinity to mouse MAGd1-3Fc expressed in CHO-Lec 3.2.8.1 cells under HBS-EP condition by CM5 chip SPR analysis; summary of the method: as §1
[5] = target: T1, Myelin-associated glycoprotein; assay: Binding affinity to mouse MAGd1-3Fc expressed in CHO-Lec 3.2.8.1 cells under HEPES condition by CM5 chip SPR analysis
Summary of the method: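 Murine MAGd1-3-Fc captured on protein A on a CM5 chip. Running buffer carried 50 mM instead of 10 mM HEPES to raise buffer capacity. SPR at 25 °C, 20 μL/min, 1 min injection and 1 min dissociation, double blank referenced. KD taken at equilibrium from mirrored sensorgrams.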

[6] = target: T1, Myelin-associated glycoprotein; assay: Binding affinity to mouse MAGd1-3Fc expressed in CHO-Lec 3.2.8.1 cells under carboxymethyl-dextran sodium salt condition by CM5 chip SPR analysis
Summary of the method: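 Dextran (1 mg/mL) added to the running buffer to test nonspecific binding to the matrix. Murine MAGd1-3-Fc captured via protein A on a CM5 chip. Runs at 25 °C, 20 μL/min, 1 min injection and 1 min dissociation. Equilibrium KD from mirrored sensorgrams.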

[7] = target: T2, Myelin-associated glycoprotein (Mus musculus) (UniProt P20917); assay: Inhibition of mouse MAGd1-3Fc expressed in CHO-Lec 3.2.8.1 cells by hepten inhibition assay relative to sodium-(2R,4S,5R,6R)-5-acetamido-2-(benzyloxy)-6-((1S,2R)-3-(4-chlorobenzamido)-1,2-dihydroxypropyl)-4-hydroxytetrahydro-2H-pyran-2-carboxylate; assay type: cell-based
T2 sequence (whole entry): T1 sequence (P20917 whole entry)
Summary of the method: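 Fetuin-coated microtiter plates. Murine MAGd1-3-Fc (from CHO-Lec 3.2.8.1, dialyzed into 10 mM phosphate pH 7.4) bound in the presence of 7-8 inhibitor concentrations, in triplicate. Bound protein detected with alkaline phosphatase-labeled anti-Fc, read as initial rate of fluorescein release from fluorescein diphosphate. IC50 from binding curves converted to rIC50. At least three independent titrations.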

[8] = Octanol-water distribution coefficient, log D at pH 7.4 by shake-flask technique; assay type: physicochemical
[9] = target: T1, Myelin-associated glycoprotein; assay: Binding affinity to mouse MAGd1-3Fc expressed in CHO-Lec 3.2.8.1 cells by biocore; assay type: cell-based; summary of the method: as §1
[10] = Stability in buffer solution at 37 degC after 19 hrs; assay type: physicochemical; conditions: read-out: Stability
[11] = Stability in artificial cerebrospinal fluid at 37 degC […]; assay type: physicochemical; conditions: read-out: Stability
[12] = target: T2, Myelin-associated glycoprotein (Mus musculus); assay: Relative binding affinity to mouse MAGd1-3Fc expressed in CHO-Lec 3.2.8.1 cells by NMR analysis relative to compound 4

Kd [1] [µM] | Ratio [7] | logD [8] | Compound | also measured
26 | 1.5 |  | CC(=O)N[C@H]1[C@H]([C@@H](O)[C@H](O)CNC(=O)c2ccccc2)O[C@@](OCc2ccccc2)(C(=O)O)C[C@@H]1O | Kd [2]: 14.9 µM; Kd [3]: 20 µM; Kd [4]: 21.8 µM; Kd [5]: 17.6 µM; Kd [6]: 17.8 µM
11.6 | 0.74 | 0.58 | CC(=O)N[C@H]1[C@H]([C@@H](O)[C@H](O)CNC(=O)c2ccc(Cl)cc2)O[C@@](OCc2ccc3ccccc3c2)(C(=O)O)C[C@@H]1O | 
11.7 | 0.74 |  | CC(=O)N[C@H]1[C@H]([C@@H](O)[C@H](O)CNC(=O)c2ccccc2)O[C@@](OCc2c[nH]nn2)(C(=O)O)C[C@@H]1O | 
137 | 18 |  | CO[C@]1(C(=O)O)C[C@H](O)[C@@H](NC(C)=O)[C@H]([C@@H](O)[C@H](O)CNC(=O)c2ccccc2)O1 | Kd [9]: 137 µM
2.1 | 0.07 | 0.35 | O=C(CCl)N[C@H]1[C@H]([C@@H](O)[C@H](O)CNC(=O)c2ccc(Cl)cc2)O[C@@](OCc2cccc(F)c2F)(C(=O)O)C[C@@H]1O | 
15 | 1.3 | 0.36 | CC(=O)N[C@H]1[C@H]([C@@H](O)[C@H](O)CNC(=O)c2ccc(Cl)cc2)O[C@@](OCc2ccc(Cl)cc2)(C(=O)O)C[C@@H]1O | 
5.8 | 0.14 | 0.75 | O=C(NC[C@@H](O)[C@H](O)[C@@H]1O[C@@](OCc2cccc(F)c2F)(C(=O)O)C[C@H](O)[C@H]1NC(=O)C1CCC1)c1ccc(Cl)cc1 | 
17 | 0.6 | -0.17 | CS(=O)(=O)N[C@H]1[C@H]([C@@H](O)[C@H](O)CNC(=O)c2ccc(Cl)cc2)O[C@@](OCc2cccc(F)c2F)(C(=O)O)C[C@@H]1O | 
6.1 | 0.26 | -0.11 | CC(=O)N[C@H]1[C@H]([C@@H](O)[C@H](O)CNC(=O)c2ccc(Cl)cc2)O[C@@](OCc2c(F)c(F)c(F)c(F)c2F)(C(=O)O)C[C@@H]1O | 
4.3 | 0.5 | 0.53 | CC(=O)N[C@H]1[C@H]([C@@H](O)[C@H](O)CNC(=O)c2ccc(Cl)cc2)O[C@@](OCc2cccc(Cl)c2Cl)(C(=O)O)C[C@@H]1O | 
17 | 1 |  | CC(=O)N[C@H]1[C@H]([C@@H](O)[C@H](O)CNC(=O)c2ccc(Cl)cc2)O[C@@](OCc2ccccc2)(C(=O)O)C[C@@H]1O | 
4.1 | 0.1 | 0.31 | O=C(NC[C@@H](O)[C@H](O)[C@@H]1O[C@@](OCc2cccc(F)c2F)(C(=O)O)C[C@H](O)[C@H]1NC(=O)C1CC1)c1ccc(Cl)cc1 | 
2.3 | 0.14 | 0.06 | COCC(=O)N[C@H]1[C@H]([C@@H](O)[C@H](O)CNC(=O)c2ccc(Cl)cc2)O[C@@](OCc2cccc(F)c2F)(C(=O)O)C[C@@H]1O | 
2.4 | 0.3 | -0.27 | CC(=O)N[C@H]1[C@H]([C@@H](O)[C@H](O)CNC(=O)c2ccc(Cl)cc2)O[C@@](OCc2cccc(F)c2F)(C(=O)O)C[C@@H]1O | remaining at 19 h [10]: 95%; remaining [11]: 95%; Ratio [12]: 34.4
33.9 | 2.65 |  | CC(=O)N[C@H]1[C@H]([C@@H](O)[C@H](O)CNC(=O)c2cccc(Cl)c2)O[C@@](OCc2ccccc2)(C(=O)O)C[C@@H]1O | 
13 | 1.2 | -0.11 | CC(=O)N[C@H]1[C@H]([C@@H](O)[C@H](O)CNC(=O)c2ccc(Cl)cc2)O[C@@](OCc2ccc(F)cc2)(C(=O)O)C[C@@H]1O | 
1.4 | 0.05 | 0.87 | O=C(NC[C@@H](O)[C@H](O)[C@@H]1O[C@@](OCc2cccc(F)c2F)(C(=O)O)C[C@H](O)[C@H]1NS(=O)(=O)c1ccccc1[N+](=O)[O-])c1ccc(Cl)cc1 | 
2.83 | 0.52 |  | O=C(O)N[C@H]1[C@H]([C@H](O)[C@H](O)CNC(=O)c2ccc(Cl)cc2)O[C@@](O[C@H]2[C@@H](O)[C@@H](CO)O[C@@H](O[C@@H]3CCO[C@H](COCc4ccc(-c5ccccc5)cc4)[C@@H]3O)[C@@H]2O)(C(=O)O)C[C@@H]1O | 
19.2 | 1.61 |  | CC(=O)N[C@H]1[C@H]([C@@H](O)[C@H](O)CNC(=O)c2ccc(Cl)c(Cl)c2)O[C@@](OCc2ccccc2)(C(=O)O)C[C@@H]1O | 

Compound | Kd [1] [µM] | Ratio [7] | logD [8] | also measured
O=C(CF)N[C@H]1[C@H]([C@@H](O)[C@H](O)CNC(=O)c2ccc(Cl)cc2)O[C@@](OCc2cccc(F)c2F)(C(=O)O)C[C@@H]1O | 0.5 | 0.02 | -0.26 | remaining at 19 h [10]: 95%; remaining [11]: 95%
